Experimental data reported in PMC6682138 (ACS Omega, 2019).

Test system: A549 cells
Test: MTT cytotoxicity assay, A549
Assay type: cell-based, human
Conditions: read-out: IC50 A549, 24 h incubation
Method in brief: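 MTT assay. Cells seeded at 2 × 10^4 per well. A549 and HeLa S3 were maintained in DMEM with 10% FBS, 2 mM L-glutamine and antibiotics at 37 °C, 5% CO2. Test compound in DMSO (0.5%) applied at 100–3.125 μM for 24 h. After a PBS wash, cells received fresh DMEM with MTT (5 mg/mL) for 3–4 h in the dark. DMSO was added and absorbance read at 570 nm. Inhibition % = (A−B)/A × 100 versus untreated control, and IC50 taken from viability–concentration curves.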

## N.N.[Cl][Pt][Cl] [cisplatin, reference compound]
  IC50: 18 ± 3.1 µM
